Test: Toxicity liver stage against HepG2, at 10uM
Format: cell-based
Set-up: test concentration 10 uM, cell line HepG2-A16-CD81EGFP
Conditions: human, HepG2-A16-CD81EGFP cells; read-out: INHIBITION
Outline: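 Uninfected HepG2-A16-CD81EGFP cells, 3 × 10^3 per well, 1536-well, plated on prespotted compound at 10 μM final, parasite-free screening media added to match infected plates; puromycin 10 μM positive, DMSO 0.5% negative; run in parallel with 48 h PbLuc assay at 37 °C, 5% CO2; viability by CellTiter-Glo luminescence, normalized to controls.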

Point of comparison: `Cc1ccc(N2CCN(C)c3ncccc3C2)nn1`, cytotoxicity at 10 µM -3.77%. Against it:
- O=C1COc2cc(S(=O)(=O)NCCC3=CCCCC3)c(Cl)cc2N1 — higher, 18.6%
- CCCS(=O)(=O)N1CC(=O)N(CCCc2ccccc2)CC(O)C1 (stereo unspecified) — lower, -17%
- O=C(c1cc(C2CC2)on1)N1CCC(Oc2ncccc2Cl)CC1 — higher, 5.37%
- CC1N(CC2CC2)C(=O)COC12CCN(C(=O)c1ccncc1)CC2 (stereo unspecified) — lower, -13.7%
- COc1cccc(CNC(=O)c2nc3c(o2)CN(C(=O)N(C)C)C3)c1 — higher, -1.68%
- COc1ccccc1CCNC(=O)CC1(Cn2cnnn2)CCCCC1 — higher, 11.3%
- O=C(Nc1ccccc1)C1=CC2(CCNCC2)c2ccccc21 — higher, 1.54%
- CN(Cc1ccccn1)C(=O)[C@]12COC[C@H]1CN(Cc1cnn(C)c1)C2 — lower, -9.74%
- O=C(c1ccccn1)N1Cc2ccccc2OC2(CCOCC2)C1 — lower, -12.9%
- Cc1nc(C(=O)N(C)[C@@H]2CCC[C@@H](Oc3ccccc3)[C@@H]2O)co1 — lower, -22.6%
- CC(C)S(=O)(=O)N1CCC(c2cc3n(n2)[C@@H](C(F)(F)F)C[C@@H](C)N3)CC1 — lower, -13.5%
- CSCC[C@@H]1CN2CCC[C@H]2CN1Cc1cn(C)nc1C — lower, -11.3%
- COCC(=O)N1CCCCC1c1ccnc(Nc2ncc(C)s2)n1 (stereo unspecified) — lower, -10.6%
- CS(=O)(=O)c1snnc1C1CCN(Cc2cccnc2)CC1 — lower, -11.2%
- COc1ccc(-n2cc(CNC(=O)c3ccc[nH]3)nn2)cc1 — lower, -10.9%
- Clc1cc(Cl)cc(CN2CCC(NCc3ncc[nH]3)CC2)c1 — higher, 18.4%
- Fc1cc(CCNc2ccc3nccn3n2)c2c(c1)COCO2 — higher, 17.2%
- O=C(NCc1ccc(-n2cncn2)nc1)c1cnccn1 — lower, -5.18%
- COc1ccc(S(=O)(=O)C(F)(F)F)cc1NC(=O)CSCC#N — higher, -2.72%
- Cn1cc(NC(=O)N2CCN(Cc3cscn3)CC2)ccc1=O — higher, 3.67%
- OC(CN1CC(n2cccn2)C1)c1ccc2c(c1)OCCO2 (stereo unspecified) — lower, -19%
- CCN(CC1CN(Cc2cccnc2)CCO1)c1cccnn1 (stereo unspecified) — lower, -14%
- Clc1cnccc1N1CCC(OC2CCOCC2)CC1 — higher, -0.439%
- c1ccc(-c2nc(CNC3CCCN(c4cccnn4)C3)no2)cc1 (stereo unspecified) — higher, 15.9%
- CN(Cc1ccc(F)cc1)C(=O)CN1CCCCC1Cn1cncn1 (stereo unspecified) — higher, 0.108%
- O=C(C1CCCC1)N1CCC2(CC1)OCCO2 — higher, 2.53%
- COc1ccc(CNC(=O)NCc2nc(C)c(C)s2)cn1 — higher, 8.73%
- CCN(Cc1ccoc1)C(=O)NC1CCN(CC2CCCC2)CC1 — lower, -6.11%
- CC(=O)N(C)CC(=O)NCC1(c2cccc(C)c2)CCCC1 — higher, -2.37%
- CCN(Cc1ccoc1)C(=O)c1cc2c(c(S(N)(=O)=O)c1)CCC2 — lower, -4.97%
- COCCS(=O)(=O)NC(C)c1cccc(C)c1C (stereo unspecified) — higher, 6.13%
- Cn1cc(CCNC(=O)C2(c3cccc(Cl)c3)CC2)cn1 — higher, 0.33%
- CC(NC(=O)N1CCNC(=O)CC1)c1ccc(C(F)(F)F)cc1 (stereo unspecified) — higher, 13.7%
- COCCC(C)NC(=O)N1CCSC(C)(C)C1 (stereo unspecified) — lower, -3.94%
- CC(C)OCCCNC(=O)NCc1cccc(-n2ccnc2)c1 — higher, 18.5%
- NC(=O)C1CCCN1Cc1ccccc1NC(=O)CC(F)(F)F (stereo unspecified) — higher, 13.1%
- COCC(C)NC(=O)CCCn1cnc2ccccc2c1=O (stereo unspecified) — higher, 8.43%
- CCc1cnc(CCNS(C)(=O)=O)s1 — higher, 2.17%
- CN(C(=O)c1cccc(C(=O)NS(C)(=O)=O)c1)c1ccccc1 — higher, -2.35%
- COCC1CC2(CCN(Cc3ccoc3)CC2)CN1Cc1ccccn1 (stereo unspecified) — lower, -98.8%
- O=C(c1cccnc1)N1CCO[C@@H]2CNC[C@@H]21 — lower, -103%
- O=C(c1cnccn1)N1CCc2ncc(CN3CCOCC3)n2CC1 — lower, -77%
- CCOC[C@@H]1CCC[C@@]12CN(Cc1cccnc1)CCO2 — lower, -65.7%
- O=C(c1cccs1)N1CCC2(CC1)CN(c1cncnc1)C(=O)CO2 — lower, -67.7%
- Cc1cc(C(=O)N2CC[C@H]3C[C@H](c4ccncn4)O[C@@H]3C2)c(C)[nH]1 — lower, -70.1%
- Cc1ccc(CN2CCCC3(CCN(S(=O)(=O)N(C)C)C3)C2)o1 (stereo unspecified) — higher, 7.49%
- Cc1nn(CC(=O)O)c(C)c1NS(=O)(=O)c1cc2ccccc2s1 — lower, -7.07%
- COc1ccccc1OCCn1c(C)c(C)oc1=O — higher, -3.05%
- c1ccc(-c2nc3c(c(NCc4n[nH]c5c4CCC5)n2)CCNC3)cc1 — lower, -12.8%
- Cc1cc(N2CCCN(Cc3ccc(C)o3)CC2)ccn1 — lower, -5.51%
- CN(CCc1cnn(C)c1)C(=O)C(c1ccccc1F)N(C)C (stereo unspecified) — higher, 3.11%
- O=C(NCCCO)c1cnc(-c2ccccc2)nc1O — lower, -7.11%
- CCNc1ncc(C(=O)NC(CC)c2ccnn2C)cn1 (stereo unspecified) — higher, -2.4%
- Cn1c(N2CCOCC2)nc2cc(C(=O)NCc3cccnc3)ccc21 — higher, 0.678%
- Nc1nc2c(c(N3CCCC(CN4CCCC4=O)C3)n1)CCNCC2 (stereo unspecified) — higher, 14.6%
- CC(C)(O)CCc1cccc(C(=O)N[C@H](C(N)=O)c2ccccc2)c1 — lower, -4.21%
- Cn1nc(C2CCCN(C(=O)Cc3ccsc3)C2)c2nccnc21 (stereo unspecified) — higher, 4.68%
- Cc1cccc2cc(CNCCCN3CCOCC3)c(=O)[nH]c12 — higher, 0.127%
- Cc1nc(CN2CCCC(NCc3sccc3C)C2)no1 (stereo unspecified) — higher, -2.85%
- CC(C)Oc1ccc(CNC(=O)NCC(C)(C)C(N)=O)cc1F — lower, -24.8%
- CC(=O)N1CCC(NC(=O)N2CCN(c3cnccn3)CC2)CC1 — higher, 6.47%
- CCOc1ccc2c(c1)CN(Cc1nc3c(cnn3C)c(=O)[nH]1)CC2 — higher, -0.373%
- Cc1ccc(-c2noc(CN3CCCC(Cn4cncn4)C3)n2)cc1 (stereo unspecified) — lower, -7.12%
- O=c1[nH]c(CN2CCOC(Cn3cccn3)C2)nc2ccccc12 (stereo unspecified) — higher, -2.32%
- Cc1cccc(CN2Cc3[nH]nc(COCC4CC4)c3C2)n1 — higher, 3.79%
- CCOCC1CN(c2ccc(C)nn2)Cc2cnn(CC)c21 (stereo unspecified) — higher, 9.41%
- COc1ccc(CNC(C)c2ccccc2Cl)c(OC)c1OC (stereo unspecified) — higher, 8.01%
- O=C(c1ccccc1)N1CCO[C@@H]2CN(c3ncccn3)C[C@@H]2C1 — lower, -6.63%
- CN(C)c1ncc(C2Nc3cc(Cl)ccc3C3=NCCCN32)cn1 (stereo unspecified) — lower, -32%
- c1cnc(NCc2cncc3c2CCN(CC2CC2)C3)nc1 — lower, -101%
- Cn1cnc2c(-c3cccnc3)nc(C3CCNCC3)cc21 — lower, -99.9%
- c1cc(COC[C@]23COC[C@H]2CN(CC2CCC2)C3)ccn1 — lower, -77.1%
- Cn1cc(C2CC(=O)NC23CCN(CC2CC2)CC3)cn1 (stereo unspecified) — lower, -7.28%
- Cc1noc([C@]23COC[C@H]2CN(Cc2cc(C)on2)C3)n1 — higher, 0.841%
- COCCN1C(=O)CCC12CCCN(Cc1nccs1)CC2 (stereo unspecified) — lower, -85.1%
- O=C(N[C@H]1CN(Cc2ccsc2)[C@@H]2CCCO[C@H]12)C1CC1 — higher, 4.62%
- c1ccc(NC[C@@H]2CCC[C@@H]3CN(c4ncccn4)C[C@@H]32)nc1 — lower, -106%
- c1ccc(CN2C[C@@H]3COC[C@]3(COCc3ccncc3)C2)nc1 — lower, -76.1%
- O=C(Nc1ccccc1)N1C2CCC(O)(CC2)C1CN1CCOCC1 (stereo unspecified) — higher, 10%
- CCCN1C[C@@H]2CC[C@H]1CN(Cc1cccc(-n3cccn3)c1)C2 — higher, -1.69%
